Residue numbers refer to the chain shown, from its start.
Legend:
Settings in all cases: stereoisomer not certain
[1] = target: T1, OR4F17 (Homo sapiens) (UniProt Q8NGA8)
T1 sequence (whole entry): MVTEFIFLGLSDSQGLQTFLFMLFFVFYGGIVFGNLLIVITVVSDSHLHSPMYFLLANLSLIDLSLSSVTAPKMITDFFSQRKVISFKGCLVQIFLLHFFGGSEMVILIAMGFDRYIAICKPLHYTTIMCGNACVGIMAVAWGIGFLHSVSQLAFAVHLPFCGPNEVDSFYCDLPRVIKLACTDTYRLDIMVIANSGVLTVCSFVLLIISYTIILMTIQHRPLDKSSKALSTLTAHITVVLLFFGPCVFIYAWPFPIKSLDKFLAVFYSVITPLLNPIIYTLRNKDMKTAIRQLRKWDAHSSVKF
Procedure, shortened: (§1)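 Transient luciferase assays in mammalian cell lines were common, though methods varied by source. The values come from published papers and their supplementary material, with extra details from the original authors when needed. Responsive refers to a measured signal the original authors judged statistically different from baseline, and non-responsive (inactive) to the remainder.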

[2] = target: T2, OR4F21 (Homo sapiens) (UniProt O95013)
T2 sequence (whole entry): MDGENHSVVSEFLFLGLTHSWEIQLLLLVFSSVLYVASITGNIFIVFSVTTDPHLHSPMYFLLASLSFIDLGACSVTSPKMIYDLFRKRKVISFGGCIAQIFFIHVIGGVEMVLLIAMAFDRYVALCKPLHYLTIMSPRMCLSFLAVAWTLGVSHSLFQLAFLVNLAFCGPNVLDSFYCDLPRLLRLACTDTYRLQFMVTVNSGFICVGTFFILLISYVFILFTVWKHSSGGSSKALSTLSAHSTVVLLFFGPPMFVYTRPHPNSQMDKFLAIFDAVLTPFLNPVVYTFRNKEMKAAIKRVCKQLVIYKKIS
Procedure, shortened: as §1

[3] = target: T3, OR4F3 (Homo sapiens) (UniProt Q6IEY1)
T3 sequence (whole entry): T2 sequence (whole entry) with F44L, I107V, K310R
Procedure, shortened: as §1

[4] = target: T4, OR4F4 (Homo sapiens) (UniProt Q96R69)
T4 sequence (whole entry): T1 sequence (whole entry) with G15E, R221C, Q293R
Procedure, shortened: as §1

[5] = target: T5, OR4F5 (Homo sapiens) (UniProt Q8NH21)
T5 sequence (whole entry): T1 sequence (whole entry) with G15E, A141T, P160L
Procedure, shortened: as §1

[6] = system: T6, OR4F5 T141A Q293R
T6 sequence (whole entry): T1 sequence (whole entry) with G15E, P160L, Q293R
Procedure, shortened: as §1

[7] = target: T7, OR4F6 (Homo sapiens) (UniProt Q8NGB9)
T7 sequence (whole entry): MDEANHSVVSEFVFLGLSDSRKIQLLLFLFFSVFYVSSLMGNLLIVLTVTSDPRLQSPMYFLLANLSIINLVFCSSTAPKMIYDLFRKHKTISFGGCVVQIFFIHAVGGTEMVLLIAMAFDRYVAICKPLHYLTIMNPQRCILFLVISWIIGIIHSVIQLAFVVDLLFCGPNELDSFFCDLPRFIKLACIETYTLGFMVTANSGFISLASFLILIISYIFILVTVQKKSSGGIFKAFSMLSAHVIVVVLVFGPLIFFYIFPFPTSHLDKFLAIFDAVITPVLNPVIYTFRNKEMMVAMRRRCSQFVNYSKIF
Procedure, shortened: as §1

[8] = target: T8, OR4K1 (Homo sapiens) (UniProt Q8NGD4)
T8 sequence (whole entry): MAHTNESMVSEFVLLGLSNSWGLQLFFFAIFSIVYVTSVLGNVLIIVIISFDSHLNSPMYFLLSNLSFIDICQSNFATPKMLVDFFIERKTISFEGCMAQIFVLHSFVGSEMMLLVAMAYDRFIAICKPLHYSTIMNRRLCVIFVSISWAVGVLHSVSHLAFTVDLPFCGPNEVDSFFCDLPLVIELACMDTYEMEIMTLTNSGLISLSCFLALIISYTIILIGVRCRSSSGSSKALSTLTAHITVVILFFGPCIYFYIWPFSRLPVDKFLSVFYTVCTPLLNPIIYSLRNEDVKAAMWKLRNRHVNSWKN
Procedure, shortened: as §1

[9] = system: T9, OR4K1 R304H
T9 sequence (whole entry): T8 sequence (whole entry) with R304H
Procedure, shortened: as §1

[10] = target: T10, OR4K13 (Homo sapiens) (UniProt Q8NH42)
T10 sequence (whole entry): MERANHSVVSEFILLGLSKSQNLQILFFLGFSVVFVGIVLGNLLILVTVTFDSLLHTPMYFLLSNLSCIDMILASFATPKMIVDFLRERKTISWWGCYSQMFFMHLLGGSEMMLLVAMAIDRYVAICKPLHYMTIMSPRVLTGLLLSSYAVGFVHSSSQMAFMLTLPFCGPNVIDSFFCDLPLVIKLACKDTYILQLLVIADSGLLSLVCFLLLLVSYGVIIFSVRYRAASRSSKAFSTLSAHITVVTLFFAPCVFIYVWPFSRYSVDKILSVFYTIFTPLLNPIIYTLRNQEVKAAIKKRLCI
Procedure, shortened: as §1

[11] = target: T11, OR4K14 (Homo sapiens) (UniProt Q8NGD5)
T11 sequence (whole entry): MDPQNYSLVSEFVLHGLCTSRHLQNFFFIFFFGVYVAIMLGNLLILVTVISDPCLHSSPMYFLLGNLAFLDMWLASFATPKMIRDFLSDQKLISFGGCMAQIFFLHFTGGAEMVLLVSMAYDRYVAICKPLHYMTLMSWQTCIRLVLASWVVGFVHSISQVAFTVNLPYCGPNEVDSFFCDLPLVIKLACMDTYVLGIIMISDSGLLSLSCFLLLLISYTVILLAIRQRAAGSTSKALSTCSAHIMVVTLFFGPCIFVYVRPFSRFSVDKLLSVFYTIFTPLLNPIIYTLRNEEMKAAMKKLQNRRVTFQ
Procedure, shortened: as §1

[12] = target: T12, OR4K2 (Homo sapiens) (UniProt Q8NGD2)
T12 sequence (whole entry): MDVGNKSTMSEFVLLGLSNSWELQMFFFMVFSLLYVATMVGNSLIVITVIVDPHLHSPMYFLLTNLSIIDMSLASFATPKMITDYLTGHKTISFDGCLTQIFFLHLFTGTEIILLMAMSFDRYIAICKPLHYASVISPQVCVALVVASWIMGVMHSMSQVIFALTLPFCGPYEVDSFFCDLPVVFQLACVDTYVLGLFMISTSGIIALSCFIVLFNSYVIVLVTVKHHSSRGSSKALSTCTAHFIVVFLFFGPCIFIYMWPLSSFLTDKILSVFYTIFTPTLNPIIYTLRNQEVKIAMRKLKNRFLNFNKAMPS
Procedure, shortened: as §1

[13] = system: T13, OR4K2
T13 sequence (whole entry): T12 sequence (whole entry) with N307I
Procedure, shortened: as §1

[14] = target: T14, OR4K5 (Homo sapiens) (UniProt Q8NGD3)
T14 sequence (whole entry): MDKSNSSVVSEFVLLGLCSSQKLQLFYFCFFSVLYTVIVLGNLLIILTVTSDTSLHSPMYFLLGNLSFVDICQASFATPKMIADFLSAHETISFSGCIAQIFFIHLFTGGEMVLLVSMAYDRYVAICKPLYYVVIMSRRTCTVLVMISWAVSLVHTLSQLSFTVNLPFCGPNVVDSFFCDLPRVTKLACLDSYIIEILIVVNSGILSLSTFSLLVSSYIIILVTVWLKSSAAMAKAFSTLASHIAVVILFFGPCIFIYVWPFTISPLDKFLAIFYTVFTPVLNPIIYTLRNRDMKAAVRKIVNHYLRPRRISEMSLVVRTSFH
Procedure, shortened: as §1

[15] = system: T15, OR4KF
T15 sequence (whole entry): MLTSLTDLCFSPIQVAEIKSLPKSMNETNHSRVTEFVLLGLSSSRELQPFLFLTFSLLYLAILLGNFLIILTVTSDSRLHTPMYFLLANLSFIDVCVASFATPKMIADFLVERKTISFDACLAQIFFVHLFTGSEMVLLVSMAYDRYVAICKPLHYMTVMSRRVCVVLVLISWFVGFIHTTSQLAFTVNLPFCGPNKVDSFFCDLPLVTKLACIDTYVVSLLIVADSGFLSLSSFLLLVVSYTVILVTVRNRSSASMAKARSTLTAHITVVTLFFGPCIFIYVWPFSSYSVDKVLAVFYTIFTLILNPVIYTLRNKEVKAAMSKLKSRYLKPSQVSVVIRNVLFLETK
Procedure, shortened: as §1

[16] = target: T16, OR4K15 (Homo sapiens) (UniProt Q8NH41)
T16 sequence (whole entry): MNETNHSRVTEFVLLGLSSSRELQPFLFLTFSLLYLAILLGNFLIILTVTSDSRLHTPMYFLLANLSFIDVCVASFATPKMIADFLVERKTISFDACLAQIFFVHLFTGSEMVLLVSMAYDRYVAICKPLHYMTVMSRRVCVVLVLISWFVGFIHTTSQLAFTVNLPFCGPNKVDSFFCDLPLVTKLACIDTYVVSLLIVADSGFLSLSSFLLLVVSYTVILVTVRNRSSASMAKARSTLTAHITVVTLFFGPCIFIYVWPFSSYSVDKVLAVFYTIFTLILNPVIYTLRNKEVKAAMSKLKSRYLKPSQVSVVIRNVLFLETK
Procedure, shortened: as §1

[17] = target: T17, OR4K17 (Homo sapiens) (UniProt Q8NGC6)
T17 sequence (whole entry): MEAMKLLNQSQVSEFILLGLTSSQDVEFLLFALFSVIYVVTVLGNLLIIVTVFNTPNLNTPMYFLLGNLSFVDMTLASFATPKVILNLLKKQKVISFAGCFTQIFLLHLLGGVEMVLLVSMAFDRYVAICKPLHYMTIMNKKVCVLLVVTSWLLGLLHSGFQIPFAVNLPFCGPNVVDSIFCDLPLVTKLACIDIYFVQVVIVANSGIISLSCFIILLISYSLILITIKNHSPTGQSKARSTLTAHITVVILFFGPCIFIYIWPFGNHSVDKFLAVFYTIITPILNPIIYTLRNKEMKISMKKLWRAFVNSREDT
Procedure, shortened: as §1

[18] = target: OR4K3 (Homo sapiens) (UniProt Q96R72)
Procedure, shortened: as §1

[19] = system: OR4F3 R310K
Procedure, shortened: as §1

[20] = system: OR4F3 V107I
Procedure, shortened: as §1

Measured: odorant receptor agonist call;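 also: active if original authors judged signal statistically different from baseline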

Sequence of OR4K3 (Homo sapiens) (Q96R72 whole entry): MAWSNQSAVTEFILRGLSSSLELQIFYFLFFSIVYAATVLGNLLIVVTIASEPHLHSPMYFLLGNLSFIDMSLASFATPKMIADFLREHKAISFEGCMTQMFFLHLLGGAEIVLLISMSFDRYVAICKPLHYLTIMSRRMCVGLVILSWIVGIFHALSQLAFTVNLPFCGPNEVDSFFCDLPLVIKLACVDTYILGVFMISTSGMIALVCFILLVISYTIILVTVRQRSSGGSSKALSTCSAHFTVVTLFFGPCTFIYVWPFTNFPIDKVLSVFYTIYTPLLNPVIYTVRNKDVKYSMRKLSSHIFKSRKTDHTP
Sequence of OR4F3 R310K (as listed by the source, stated change not applied): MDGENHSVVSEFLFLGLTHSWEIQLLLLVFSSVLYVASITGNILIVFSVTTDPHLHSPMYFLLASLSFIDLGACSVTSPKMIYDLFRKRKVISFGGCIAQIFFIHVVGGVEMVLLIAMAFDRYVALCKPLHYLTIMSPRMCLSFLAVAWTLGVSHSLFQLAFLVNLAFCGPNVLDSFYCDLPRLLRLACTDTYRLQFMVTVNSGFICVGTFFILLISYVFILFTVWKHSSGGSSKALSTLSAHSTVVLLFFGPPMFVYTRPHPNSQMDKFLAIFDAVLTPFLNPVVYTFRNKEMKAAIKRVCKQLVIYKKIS
Sequence of OR4F3 V107I (as listed by the source, stated change not applied): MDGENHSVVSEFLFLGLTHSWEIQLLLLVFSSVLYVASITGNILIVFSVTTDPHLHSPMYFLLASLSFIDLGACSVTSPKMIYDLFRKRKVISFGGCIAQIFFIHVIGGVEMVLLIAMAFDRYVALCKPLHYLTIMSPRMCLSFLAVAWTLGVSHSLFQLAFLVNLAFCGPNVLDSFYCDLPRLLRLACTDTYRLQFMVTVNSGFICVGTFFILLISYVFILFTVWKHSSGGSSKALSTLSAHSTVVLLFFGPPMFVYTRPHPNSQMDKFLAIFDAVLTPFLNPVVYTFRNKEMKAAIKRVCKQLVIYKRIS

CC1=NC(C)C(C)S1 (stereo unspecified)
inactive: [1] | [2] | [3] | [4] | [5] | [6] | [7] | [8] | [9] | [10] | [11] | [12] | [13] | [14] | [15]

CC1=C(O)C(=O)C(C)O1 (stereo unspecified)
inactive: [1] | [2] | [3] | [4] | [5] | [6] | [7] | [8] | [9] | [10] | [11] | [12] | [13] | [14] | [15]

CCCC(S)CCOC(C)=O (stereo unspecified)
inactive: [1] | [2] | [3] | [4] | [5] | [6] | [7] | [8] | [9] | [10] | [11] | [12] | [13] | [14] | [15]

Cc1cnc(C)c(C)n1
inactive: [1] | [2] | [3] | [4] | [5] | [6] | [7] | [8] | [9] | [10] | [11] | [12] | [13] | [14] | [15]

CCCCCC(S)C(C)CO (stereo unspecified)
inactive: [1] | [2] | [3] | [4] | [5] | [7] | [8] | [10] | [11] | [16] | [17] | [12] | [14]

CC1CCCCCCCCCCCCC(=O)C1 (stereo unspecified)
inactive: [1] | [2] | [3] | [4] | [5] | [7] | [8] | [10] | [11] | [16] | [17] | [12] | [18] | [14]

CC1=C(O)C(=O)OC1C (stereo unspecified)
inactive: [1] | [2] | [3] | [4] | [5] | [6] | [7] | [8] | [9] | [10] | [11] | [12] | [13] | [14] | [15]

CC(CO)CS (stereo unspecified)
inactive: [1] | [2] | [3] | [4] | [5] | [7] | [8] | [10] | [11] | [16] | [17] | [12] | [14]

CCC1OC(C)=C(O)C1=O (stereo unspecified)
inactive: [1] | [2] | [3] | [4] | [5] | [6] | [7] | [8] | [9] | [10] | [11] | [12] | [13] | [14] | [15]

CCCCC(S)C(C)CO (stereo unspecified)
inactive: [1] | [2] | [3] | [4] | [5] | [7] | [8] | [10] | [11] | [16] | [17] | [12] | [14]

CCC(S)C(C)CO (stereo unspecified)
inactive: [1] | [2] | [3] | [4] | [5] | [7] | [8] | [10] | [11] | [16] | [17] | [12] | [14]

CC(=O)c1c(C)c([N+](=O)[O-])c(C(C)(C)C)c([N+](=O)[O-])c1C
inactive: [1] | [2] | [3] | [4] | [5] | [7] | [8] | [10] | [11] | [16] | [17] | [12] | [18] | [14]

CCCCCC(=O)C(C)C(C)=O (stereo unspecified)
inactive: [1] | [2] | [3] | [4] | [5] | [7] | [8] | [10] | [11] | [16] | [17] | [12] | [14]

CCCCCCC=CCCC=O
inactive: [1] | [2] | [3] | [19] | [20] | [4] | [5] | [6] | [7] | [8] | [9] | [10] | [11] | [16] | [17] | [12] | [13] | [14]

CCC1OC(=O)C(O)=C1C (stereo unspecified)
inactive: [1] | [2] | [3] | [4] | [5] | [6] | [7] | [8] | [9] | [10] | [11] | [12] | [13] | [14] | [15]

Reference: the M2OR odorant receptor database
